Bounds are passed on as bounds.

What all share (type): cell-based
Series [1] can be described thus: Antiproliferative activity in mouse BAF3 cells after 72 hrs by CCK8 assay. In a few lines:
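IL-3-independent BaF3 cells carrying tel-c-KIT constructs, grown in RPMI 1640 with 10% FBS. Cells at 1.5-5 × 10^4 cells/mL mixed directly with serial compound dilutions, 72 h at 37 °C, 5% CO2. CCK-8 read-out at 450 nm, normalized to DMSO; GI50 by curve fitting.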

The subject of series [2] is Mast/stem cell growth factor receptor Kit (Homo sapiens), P10721 [T670I]. The series can be described thus: Inhibition of TEL fused c-KIT T670I mutant (unknown origin) transfected in mouse BAF3 cells assessed as growth inhibition after 72 hrs by CCK8 assay. In a few lines: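 Tel-c-KIT-transformed BaF3 lines (IL-3 independent) kept in RPMI 1640 with 10% FBS, 2% L-glutamine and pen/strep. Cells at 1.5 to 5 × 10^4 cells/mL mixed with graded compound and incubated 72 h at 37 °C, 5% CO2. Viability by CCK-8 absorbance at 450 nm, normalized to DMSO. GI50 from dose–response fit.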
(Tetrazolium assays rely on reduction of a dye to a coloured formazan, in cell work by metabolically active cells.)

The target of series [3] is Mast/stem cell growth factor receptor Kit (Homo sapiens, UniProt P10721). The series can be described thus: Inhibition of wild type TEL fused c-KIT (unknown origin) transfected in mouse BAF3 cells assessed as growth inhibition after 72 hrs by CCK8 assay. Conditions: baf3, 72 h. In short, it runs like this:
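IL-3 independent BaF3 cells stably expressing tel-c-KIT wt or tel-c-KIT T670I, grown in RPMI 1640 with 10% FBS, 2% L-glutamine, 37 °C, 5% CO2. Suspension cells at 1.5 to 5 × 10^4 cells/mL mixed with serial compound dilutions and incubated 72 h. Viability read by CCK-8 absorbance at 450 nm, normalized to DMSO; GI50 from curve fit. Selectivity is wt GI50 over T670I GI50.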

Sequence of Mast/stem cell growth factor receptor Kit (P10721 whole entry, the tested form may be a part): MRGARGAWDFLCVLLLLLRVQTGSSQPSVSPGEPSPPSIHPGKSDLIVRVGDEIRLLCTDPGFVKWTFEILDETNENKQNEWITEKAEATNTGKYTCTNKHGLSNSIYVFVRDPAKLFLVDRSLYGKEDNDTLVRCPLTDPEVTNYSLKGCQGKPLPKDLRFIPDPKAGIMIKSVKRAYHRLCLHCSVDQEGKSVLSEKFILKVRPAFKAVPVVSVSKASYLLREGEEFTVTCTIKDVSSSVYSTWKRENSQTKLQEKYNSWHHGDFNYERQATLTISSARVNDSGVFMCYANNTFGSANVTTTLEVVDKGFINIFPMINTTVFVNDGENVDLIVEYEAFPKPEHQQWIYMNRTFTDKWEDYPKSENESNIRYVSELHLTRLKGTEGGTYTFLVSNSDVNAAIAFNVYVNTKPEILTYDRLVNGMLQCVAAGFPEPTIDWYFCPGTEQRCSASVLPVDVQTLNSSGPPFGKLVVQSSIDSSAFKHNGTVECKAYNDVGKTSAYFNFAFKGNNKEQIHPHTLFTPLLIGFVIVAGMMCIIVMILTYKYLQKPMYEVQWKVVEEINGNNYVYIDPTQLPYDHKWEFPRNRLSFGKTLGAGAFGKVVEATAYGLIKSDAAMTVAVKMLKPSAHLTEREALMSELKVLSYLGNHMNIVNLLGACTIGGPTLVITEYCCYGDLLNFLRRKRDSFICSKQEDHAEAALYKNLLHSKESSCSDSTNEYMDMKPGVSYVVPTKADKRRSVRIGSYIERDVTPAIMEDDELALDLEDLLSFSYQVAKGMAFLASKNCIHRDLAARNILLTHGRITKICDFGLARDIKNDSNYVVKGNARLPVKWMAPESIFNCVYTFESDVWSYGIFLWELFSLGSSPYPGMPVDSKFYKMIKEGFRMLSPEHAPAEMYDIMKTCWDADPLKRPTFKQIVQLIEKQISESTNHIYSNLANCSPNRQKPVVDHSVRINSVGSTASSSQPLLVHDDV
Sequence of Mast/stem cell growth factor receptor Kit (Homo sapiens), P10721 [T670I] (P10721 whole entry T670I, the tested form may be a part): as the sequence (P10721 whole entry, the tested form may be a part) above, with T670I counted along it

Turning to `O=C(CC(=O)Nc1ccc2c(/C=C/c3ccccn3)n[nH]c2c1)Nc1cccc(Cl)c1`, it took 3610 nM to inhibit growth in series [1] by half (GI50 at 72 h). The GI50 (as a rule, the concentration that inhibits growth by half) was 111 nM in series [2] and 923 nM in series [3].

`CN1CCN(c2cccc(NC(=O)CC(=O)Nc3ccc4c(/C=C/c5ccccn5)n[nH]c4c3)c2)CC1`: in series [1], the GI50 at 72 h was above 10000 nM. The values for the GI50 in series [2] and in series [3] were 6170 nM and above 10000 nM, respectively.

`Cc1n[nH]c2cc(NC(=O)CC(=O)Nc3ccc(Cl)c(C(F)(F)F)c3)ccc12` registered a GI50 at 72 h in series [1] above 10000 nM. Also, the GI50 in series [2] was 1880 nM; in series [3] it was above 10000 nM.

Molecule `O=C(CC(=O)Nc1ccc2c(/C=C/c3ccccn3)n[nH]c2c1)Nc1cccc(C(F)(F)F)c1` returned a GI50 at 72 h in series [1] above 10000 nM. In addition, the values for the GI50 in series [2] and in series [3] were 86 nM and 216 nM, respectively.

The molecule `O=C(CC(=O)Nc1ccc2c(-c3cccc(F)c3)n[nH]c2c1)Nc1ccc(Cl)c(C(F)(F)F)c1` gave a 50% growth inhibitory concentration (GI50) at 72 h in series [1] above 10000 nM. The concentration for 50% growth inhibition (GI50) stood at 179 nM in series [2] and 1120 nM in series [3].

`O=C(CC(=O)Nc1c(F)c(F)c(F)c(F)c1F)Nc1ccc2c(/C=C/c3ccccn3)n[nH]c2c1` had a GI50 at 72 h in series [1] of 3680 nM. In addition, the GI50 was 1300 nM in series [2] and 2950 nM in series [3].

Molecule `Cc1ccc(-c2n[nH]c3cc(NC(=O)CC(=O)Nc4ccc(Cl)c(C(F)(F)F)c4)ccc23)cn1` came in with a GI50 at 72 h in series [1] of 4910 nM. For the same molecule, the GI50 was determined as 59 nM in series [2] and 183 nM in series [3].

`NC(=O)c1cccc(-c2n[nH]c3cc(NC(=O)CC(=O)Nc4ccc(Cl)c(C(F)(F)F)c4)ccc23)c1` yielded a GI50 at 72 h in series [1] above 10000 nM. Moreover, the GI50 is 339 nM in series [2] and 1550 nM in series [3].

As for `O=C(Nc1ccc(Cl)c(C(F)(F)F)c1)C1(C(=O)Nc2ccc3c(/C=C/c4ccccn4)n[nH]c3c2)CC1`, in series [1], the GI50 at 72 h is above 10000 nM. Also, the 50% growth inhibitory concentration (GI50) in series [2] turned out to be 230 nM; in series [3], 1000 nM.

In series [1], `O=C(CC(=O)Nc1ccc2c(/C=C/c3ccccn3)n[nH]c2c1)Nc1ccc(F)cc1` came in with a GI50 at 72 h of 5860 nM. The GI50 in series [2] was found to be 111 nM; in series [3], 554 nM.

Turning to `O=C(CC(=O)Nc1ccc2c(/C=C/c3ccccn3)n[nH]c2c1)Nc1cccc(Br)c1`, in series [1], growth was halved (GI50 at 72 h) at 6090 nM. The GI50 in series [2] worked out at 113 nM; in series [3] it was 943 nM.

Regarding `CN1CCN(c2ccc(-c3n[nH]c4cc(NC(=O)CC(=O)Nc5ccc(Cl)c(C(F)(F)F)c5)ccc34)cc2)CC1`, the GI50 at 72 h in series [1] is 1350 nM. Moreover, the figures for the GI50 in series [2] and in series [3] were 12 nM and 25 nM, respectively.

`CN1CCN(Cc2ccc(-c3n[nH]c4cc(NC(=O)CC(=O)Nc5ccc(Cl)c(C(F)(F)F)c5)ccc34)cc2)CC1` returned a GI50 at 72 h in series [1] of 911 nM. For the same molecule, the results for the concentration for 50% growth inhibition (GI50) in series [2] and in series [3] were 12 nM and 19 nM, respectively.

In the case of `O=C(Nc1ccc(Cl)c(C(F)(F)F)c1)Nc1ccc2c(/C=C/c3ccccn3)n[nH]c2c1`, the GI50 at 72 h in series [1] is 1900 nM. Also, the GI50 in series [2] was determined as 1150 nM; in series [3] it was 1600 nM.

Regarding `Cc1cccc(NC(=O)CC(=O)Nc2ccc3c(/C=C/c4ccccn4)n[nH]c3c2)c1`, the GI50 at 72 h in series [1] is above 10000 nM. Moreover, the GI50 came to 170 nM in series [2] and 1430 nM in series [3].

`O=C(CC(=O)Nc1ccc2c(/C=C/c3ccccn3)n[nH]c2c1)Nc1cc(F)cc(F)c1` registered a GI50 at 72 h in series [1] of 4240 nM. For the same molecule, the GI50 was found to be 399 nM in series [2] and 1870 nM in series [3].

`COc1cccc(NC(=O)CC(=O)Nc2ccc3c(/C=C/c4ccccn4)n[nH]c3c2)c1` had a GI50 at 72 h in series [1] above 10000 nM. In addition, the values for the GI50 in series [2] and in series [3] were 234 nM and 2740 nM, respectively.

The molecule `O=C(Cc1ccc(Cl)c(C(F)(F)F)c1)Nc1ccc2c(/C=C/c3ccccn3)n[nH]c2c1` came in with a GI50 at 72 h in series [1] of 3790 nM. The GI50 in series [2] is 3180 nM; in series [3], 5500 nM.

As for `O=C(Nc1ccc2c(/C=C/c3ccccn3)n[nH]c2c1)c1ccc(Cl)c(C(F)(F)F)c1`, the GI50 at 72 h in series [1] was found to be 1710 nM. The GI50 stood at 1710 nM in series [2] and 2970 nM in series [3].

Source of the values: ChEMBL document CHEMBL4304743, “Discovery of ( E)- N1-(3-Fluorophenyl)- N3-(3-(2-(pyridin-2-yl)vinyl)-1 H-indazol-6-yl)malonamide (CHMFL-KIT-033) as a Novel c-KIT T670I Mutant Selective Kinase Inhibitor for Gastrointestinal Stromal Tumors (GISTs)” (J Med Chem, 2019).
